Platelet DG rel: platelet dense granule release activity | inhibition, %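 (compounds screened at 7.5 µM in platelet-rich plasma)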 | human platelet-rich plasma, SFLLRN dense granule ATP release, luminescence | hit rate 0.22% among 300,000 | AID 1663;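 active = mean replicate score, as percent of positive control, at or above 50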
SENP8 block-1: blocks human SENP8 cleavage of Nedd8 substrate. Q96LD8. recombinant SENP8, Nedd8 substrate fluorescence. inhibition, % at 20 µM. hit rate 0.64% among 360,000. AID 602440; in the data active = inhibition mostly above about 40%, no sharp cut-off; inactive = mostly below about 27%
Target sequence (Q96LD8 whole entry, looked up): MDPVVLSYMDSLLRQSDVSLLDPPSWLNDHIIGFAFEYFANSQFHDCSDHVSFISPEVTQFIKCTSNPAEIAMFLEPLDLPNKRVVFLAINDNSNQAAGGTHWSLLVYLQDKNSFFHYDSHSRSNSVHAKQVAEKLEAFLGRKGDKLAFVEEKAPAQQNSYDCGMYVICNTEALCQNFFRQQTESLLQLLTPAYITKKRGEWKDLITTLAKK
SENP1 inh: SENP1 (human) catalytic domain inhibition; Q9P0U3; recombinant SENP1 catalytic domain, CyPet-SUMO1-YPet FRET cleavage; inhibition, % at 10 µM; hit rate 0.21% among 360,000; AID 624204;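 active = inhibition at least 30% at 10 µM, raw YFP signal under a set limit, fluorescence ratio 0.5 to 1.5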;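 note: 0% = enzyme with DMSO and 100% = no enzyme wells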
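System: Recombinant human SENP1 catalytic domain, His6-tagged | Incubation: Enzyme reaction for 50 min at room temperature, dark | Medium: Tris pH 8 with BME, BSA, NP40 and catalase | Also added: 25 nM SUMO1 FRET substrate | Compound: 10 µM single point, 0.5% DMSO | Measured by: FRET fluorescence in CFP and YFP emission channels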
SENP8 block-2: blocks the human protease SENP8 | Q96LD8 | purified SENP8, Z-RLRGG-aminoluciferin cleavage, luminescence | inhibition, % at 10 µM | hit rate 1.2% among 330,000 | AID 2540; in the data active = inhibition above about 50%
SENP7 inh: blocks the human protease SENP7 | Q9BQF6 | inhibition, % at 5 µM | recombinant SENP7, Z-RLRGG-aminoluciferin luminescence, 40 min | hit rate 1.5% among 330,000;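 active = inhibition above about 50% at the single test dose, limit read from the data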;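 note: plate controls were DMSO with enzyme for no effect and no enzyme buffer wells for full effect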
Target sequence (Q9BQF6 706-1050 limits assumed): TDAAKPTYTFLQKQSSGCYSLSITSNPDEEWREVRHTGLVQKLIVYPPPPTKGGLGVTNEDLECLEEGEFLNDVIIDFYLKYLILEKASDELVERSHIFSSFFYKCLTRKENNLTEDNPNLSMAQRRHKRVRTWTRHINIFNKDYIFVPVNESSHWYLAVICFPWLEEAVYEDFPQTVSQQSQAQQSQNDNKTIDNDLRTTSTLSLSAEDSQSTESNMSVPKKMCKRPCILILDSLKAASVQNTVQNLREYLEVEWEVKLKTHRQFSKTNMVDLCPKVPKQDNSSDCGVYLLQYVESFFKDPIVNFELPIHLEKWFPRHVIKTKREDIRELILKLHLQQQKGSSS
SENP6 block: inhibitors of human SENP6 protease | AID 2599 | inhibition, % at 10 µM | Recombinant SENP6 catalytic domain, aminoluciferin luminescence | Q9GZR1 | hit rate 1.8% among 330,000;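 active = inhibition above about 50% at the single tested dose, limit read from the data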;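 note: plate controls were DMSO wells with enzyme for no effect and DMSO wells lacking enzyme for full effect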
SENP8 confirm: confirmation of human SENP8 protease inhibitors | hit rate 40% among 6,200 | AID 488912 | shares compounds with SENP7 inh | inhibition, % at 12.5 µM | Recombinant SENP8, Z-RLRGG-aminoluciferin luminescence, 60 min;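 active = mean inhibition across replicates above about 50%, limit read from the data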
SENP6 confirm: confirmation of human SENP6 protease inhibitors; recombinant SENP6, Z-RLRGG-aminoluciferin luminescence; hit rate 58% among 6,200; inhibition, % at 12.5 µM; shares compounds with SENP7 inh; AID 488915
SENP7 conf: human SENP7 inhibition, confirmed; shares compounds with SENP7 inh; recombinant SENP7, Z-RLRGG-aminoluciferin luminescence, 40 min; inhibition, % at 12.5 µM; hit rate 69% among 6,200
Casp3 SENP sel: selectivity test for SENP inhibitors: human caspase-3 inhibition; purified caspase-3, Z-DEVD-aminoluciferin luminescence, 60 min; shares compounds with SENP7 inh; inhibition, % at 12.5 µM; AID 488918; hit rate 60% among 6,200;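 active = mean inhibition above about 50%, limit read from the data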;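 note: plate controls were enzyme with DMSO for no effect and wells without caspase-3 for full effect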
Target sequence (P42574 28-227 limits assumed): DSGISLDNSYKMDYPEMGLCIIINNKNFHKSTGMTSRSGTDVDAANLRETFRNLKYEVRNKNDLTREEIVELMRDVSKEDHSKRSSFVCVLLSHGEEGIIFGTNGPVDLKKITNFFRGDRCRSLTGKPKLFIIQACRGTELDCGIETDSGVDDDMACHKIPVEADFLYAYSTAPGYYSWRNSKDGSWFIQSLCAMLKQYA
SENP luc ctr: counter-screen for SENP inhibitors: luminescence interference | shares compounds with SENP7 inh | Pre-incubated SENP8/Z-RLRGG-aminoluciferin, luciferase luminescence interference | inhibition, % at 12.5 µM | hit rate 39% among 6,200 | AID 488919;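 active = mean inhibition above about 50% when retested at one dose, limit read from the data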;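 note: plate controls were DMSO wells with completed reaction for no effect and substrate without enzyme for full effect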
The depositor's hits bear a star; ? = inconclusive; . = no result given. Only some compounds are listed: those with a hit (about 2.6% of all), similar ones and a draw of the others.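 Rule for the calls, unless noted: active = mean inhibition above about 50% in the one-dose retest (limit read from the data); inactive = the rest.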

SMILES | Platelet DG rel | SENP8 block-1 | SENP1 inh | SENP8 block-2 | SENP7 inh | SENP6 block | SENP8 confirm | SENP6 confirm | SENP7 conf | Casp3 SENP sel | SENP luc ctr
CCOC(=O)c1[nH]c2ccc(C)cc2c1N | 13.2 | -309.5 | 5.6 | 24.2 | -2.2 | 50.0* | 53.9* | 54.0* | 88.5* | 81.8* | 72.2*
Brc1ccc(-c2ncc(-c3ccccc3)cn2)cc1 | 2.2 | 17.8 | 4.5 | 19.8 | 74.1* | 6.8 | 10.8 | 11.5 | -5.5 | -2.6 | -2.2
Clc1ncccc1-c1nnn(-c2ccccc2)n1 | 4.8 | 9.9 | 2.7 | 86.4* | 89.1* | 90.8* | 88.5* | 89.8* | 99.0* | 92.2* | 87.6*
Cc1ccc(S(=O)(=O)Oc2ccccc2/C=N/NC(N)=S)cc1 | -3.4 | 15.0 | 0.4 | -3.7 | 70.0* | -2.5 | 5.7 | 6.4 | -7.4 | -2.8 | -1.5
O=S(=O)(NC1CCCCC1NCc1ccco1)c1ccc(Cl)cc1 (stereo not drawn) | 3.8 | 14.0 | -2.4 | -3.7 | 91.7* | -21.9 | -3.8 | 1.9 | 8.7 | 5.6 | -0.6
Nc1nc(-c2ccccc2)nc2sc3c(c12)CCCC3 | -10.9 | -400.8 | -0.5 | 57.8* | 75.2* | 84.3* | 2.8 | 69.6* | 89.5* | 45.5 | 11.8
CCOC(=O)c1[nH]c2cc(OC)c(OC)cc2c1N | 17.6 | -274.9 | 5.9 | -4.4 | 2.3 | -0.3 | . | . | . | . | .
Cc1sc2nc(-c3ccccc3)oc(=O)c2c1C | 1.4 | 1.5 | -8.9 | 75.6* | 91.5* | 46.5 | 62.4* | 62.7* | 64.4* | 68.9* | 33.6
CN1N=C(/C=C/c2ccccc2)CCC1=O | 17.5 | 4.9 | 0.8 | 60.9* | 72.7* | 68.6* | 60.5* | 63.2* | 91.6* | 88.9* | 67.6*
c1ccc(CN2CCC3CC2c2ccc(N4CCOCC4)cc23)cc1 (stereo not drawn) | . | -16.8 | 2.4 | . | . | . | . | . | . | . | .
CCOc1ccc(Cl)cc1-c1cc(C(=O)NCc2cc(C(F)(F)F)cc(C(F)(F)F)c2)[nH]n1 | . | 13.8 | -1.0 | . | . | . | . | . | . | . | .
Oc1ccccc1-c1csc(-c2ccccc2)n1 | 2.4 | 8.1 | 2.1 | 70.7* | 83.4* | 76.4* | -25.0 | 74.2* | 92.1* | 44.0 | 37.5
Cn1cc(CN2CCC(C(=O)NC(c3ccc(F)cc3)c3ccc4ccccc4n3)CC2)c2ccccc21 (stereo not drawn) | . | 8.2 | 2.3 | . | . | . | . | . | . | . | .
N/C(=N/OCc1cccc([N+](=O)[O-])c1)c1nonc1N | . | 0.5 | -0.3 | -7.9 | -4.6 | -22.3 | . | . | . | . | .
O=c1oc(-c2ccccc2)nc2sc3c(c12)CCC3 | -8.6 | -71.7 | -102.2 | 20.2 | 87.5* | 91.0* | 51.1* | 49.7 | 39.8 | 64.4* | 28.6
COc1cccc(CN(C)C(=O)/C=C/c2ccc(S(=O)(=O)N3CCCCCC3)cc2)c1 | -5.5 | 6.8 | 0.1 | 7.1 | -2.6 | 8.2 | . | . | . | . | .
CCOC(=O)c1cc(-c2cccc(O)c2)oc1C | . | 3.2 | 2.0 | . | . | . | . | . | . | . | .
O=C(O)c1ccc2nc(-c3ccccc3)sc2c1 | 8.8 | -7.6 | 3.1 | 94.2* | 100.0* | 97.8* | 98.3* | 99.2* | 101.8* | 96.4* | 97.7*
C/C(=N/N=C/c1ccc(N(C)C)cc1)c1ccccc1 | 56.2* | -42.6 | -34.8 | 97.7* | 101.2* | 96.8* | 3.1 | 80.3* | 101.2* | 67.2* | 26.4
CCOC(=O)c1sc(NC(=O)c2ccc(C)s2)cc1C | -0.9 | -323.0 | 2.1 | 20.0 | 73.0* | 43.4 | 16.6 | 37.4 | 71.1* | 47.3 | 18.5
O=C(Nc1ccc(-c2cn3ccccc3n2)cc1)c1ccco1 | 8.1 | -43.0 | -0.2 | 42.1 | 58.9* | 71.4* | 59.4* | 57.7* | 84.8* | 79.3* | 69.1*
Fc1ccc(NC(=S)Nc2cccc3cnccc23)cc1 | -5.8 | -100.0 | -2.1 | 88.9* | 76.7* | 97.8* | -0.7 | 17.3 | 2.3 | -1.7 | -2.8
Cc1ccc(NS(=O)(=O)c2c(C)[nH]c(C)c2C(=O)N2CCCCC2)c(Cl)c1 | -2.1 | 13.3 | 1.1 | -4.5 | 10.8 | -4.9 | . | . | . | . | .
c1ccc(C2=NN(c3ccccc3)CC2)cc1 | ? | -450.5 | -133.2 | 57.0* | 58.5* | 5.7 | 12.7 | 23.9 | 32.5 | 40.0 | 36.7
O=C1c2ccccc2C(=O)C1c1ccnc2ccccc12 | 6.7 | 28.3 | -2.9 | 85.4* | 99.2* | 79.0* | 83.9* | 89.0* | 99.8* | 93.6* | 20.9
SMILES | Platelet DG rel | SENP8 block-1 | SENP1 inh | SENP8 block-2 | SENP7 inh | SENP6 block | SENP8 confirm | SENP6 confirm | SENP7 conf | Casp3 SENP sel | SENP luc ctr
COC(=O)C1=C(C)NC(C)=C(C(=O)OC)C1c1ccc2ccccc2n1 | -3.6 | -484.2 | -24.1 | -8.7 | -5.3 | -7.9 | . | . | . | . | .
O=C(c1ccc2c(=O)n3c(nc2c1)CCCCC3)N1CCN(c2ccccc2F)CC1 | 0.5 | 5.6 | 3.0 | 6.8 | -6.5 | -20.6 | . | . | . | . | .
CC(C)N1CCC1(C)C(=O)Nc1cccc2ccccc12 (stereo not drawn) | . | -7.7 | -1.3 | . | . | . | . | . | . | . | .
C(=N\Nc1ccc2ccccc2n1)/c1ccc2c(c1)OCCO2 | 44.8 | -392.9 | -4.9 | 84.3* | -3.6 | 78.4* | 97.9* | 100.5* | 103.9* | 97.5* | 84.6*
Cc1ccc(/C=C/C2=NN(Cc3ccccc3)C(=O)CC2)cc1 | -0.6 | -3.0 | 1.6 | -4.9 | -3.7 | -28.1 | . | . | . | . | .
CCC1=NC(c2ccc(Br)cc2)N(O)C1(C)C (stereo not drawn) | 5.9 | 14.4 | 2.6 | -2.7 | -0.4 | 4.0 | . | . | . | . | .
O=C(O)c1ccc(C(=O)Nc2cccc3ccccc23)c(C(=O)O)c1 | 2.6 | -311.3 | -6.4 | 33.2 | 57.2* | 67.0* | -3.4 | 4.7 | -1.8 | 7.0 | 8.4
Cc1cccc2[nH]c(-c3ccc(NC(=O)c4ccco4)cc3)nc12 | 9.0 | -212.7 | 0.5 | 77.3* | 89.6* | 91.1* | -21.7 | 79.5* | 95.7* | 75.3* | 77.7*
Oc1ccc(-c2csc(-c3cccnc3)n2)cc1O | 4.1 | 11.8 | 3.7 | -2.8 | -0.1 | -12.7 | . | . | . | . | .
COc1ccccc1C1Nc2cccc3cccc(c23)N1 | -8.8 | -178.0 | -2.5 | 31.2 | 13.5 | 60.5* | 15.0 | 12.4 | 2.6 | -2.2 | -2.9

Assay outcomes as filed in PubChem BioAssay.
